Results collected from several papers.
Lines come from different studies, so protocols differ.
SLC6A3: Sodium-dependent dopamine transporter (SLC6A3, Homo sapiens, UniProt Q01959)
CA12: Carbonic anhydrase 12 (CA12, Homo sapiens, UniProt O43570)

SMILES | target | effect on | mode | method | pH | setting | Ki [nM]
COC(=O)[C@H]1[C@@H](c2ccc(Cl)c(Cl)c2)C[C@@H]2CC[C@H]1N2CCCOCc1ccc2cc3ccccc3cc2c1 | SLC6A3 | ligand displacement |  | radioligand | pH 7.4 | cell membranes | 204
O=C(Nc1ccc2c(c1)C=CCP(=O)(O)O2)c1ccc(I)cc1 | CA12 | enzyme activity | inhibitor | stopped-flow |  |  | 57.5
CCCCC1CNC2CCc3ccc(OC)cc3C12 (racemic) | SLC6A3 | ligand displacement |  | radioligand |  |  | > 10000
COC(=O)[C@H]1[C@@H](c2ccc(Cl)cc2)C[C@@H]2CC[C@H]1N2CCCCCCCCCc1c2ccccc2cc2ccccc12 | SLC6A3 | ligand displacement |  | radioligand | pH 7.4 |  | 24
COc1cc2c(cc1OC)CN(CCc1ccc(NC(=O)c3cccc4c(=O)c5cccc(OC)c5[nH]c34)cc1)CC2 | D(3) dopamine receptor (DRD3, Homo sapiens, UniProt P35462) | cell-free assay |  |  |  |  | 77
CCOP1(=O)CC=Cc2cc(N)ccc2O1 (stereo not drawn) | CA12 | enzyme activity | inhibitor | stopped-flow |  |  | 16.6
Cc1cc(=O)oc2cc(OCCCC[Se]C#N)ccc12 | CA12 | enzyme activity | inhibitor | stopped-flow |  |  | 51.6
COc1ccc(NC(=O)Nc2ccc3c(c2)C=CCP(=O)(O)O3)cc1 | CA12 | enzyme activity | inhibitor | stopped-flow |  |  | > 10000
Cc1c(Cl)c(=O)oc2cc(OCCCC[Se]C#N)ccc12 | CA12 | enzyme activity | inhibitor | stopped-flow |  |  | 71.6
